Test results published in ChEMBL document CHEMBL4385644, “Phenylhydrazides as inhibitors of Leishmania amazonensis arginase and antileishmanial activity” (Bioorg Med Chem, 2019).
The source made the active and inactive calls. The rule behind the calls is not given here.

How the values were obtained:
[1] = target: Arginase (Leishmania amazonensis) (UniProt O96394); assay: Inhibition of recombinant Leishmania amazonensis arginase expressed in Escherichia coli assessed as reduction in urea production at 100 uM using L-arginine as substrate by Berthelot colorimetric method relative to control
Leishmania amazonensis [2] = assay: Antileishmanial activity against Leishmania amazonensis MHOM/BR/1973/M2269 promastigotes assessed as inhibition of parasite growth at 100 uM incubated for 72 hrs by MTT assay; format: functional, organism-based
Method in brief: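 Single-concentration screen at 100 µM. Stationary-phase MHOM/BR/1973/M2269 promastigotes in supplemented M199, 5.0 × 10^5 cells, exposed 72 h. Formazan dissolved in DMSO and read at 570 nm.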

Arginase [3] = target: T1, Arginase (Leishmania amazonensis, UniProt O96394); assay: Inhibition of recombinant Leishmania amazonensis arginase expressed in Escherichia coli assessed as reduction in urea production using L-arginine as substrate by Berthelot colorimetric method relative to control
Method in brief: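 Arginase overexpressed in E. coli and purified. Urea formed was measured colorimetrically by the Berthelot method. IC50 given as mean ± SEM.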

Leishmania amazonensis [4] = assay: Antileishmanial activity against Leishmania amazonensis MHOM/BR/1973/M2269 promastigotes assessed as inhibition of parasite growth incubated for 72 hrs by MTT assay; format: functional, organism-based; details: MHOM/BR/1973/M2269, 72 h
Method in brief: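 MHOM/BR/1973/M2269 promastigotes grown to stationary phase in M199 with 10% FBS, 5 ppm hemin, streptomycin and penicillin; 5.0 × 10^5 cells exposed 72 h to compounds at 100 µM to 0.78 µM (amphotericin B control, 10 µM downward). Formazan dissolved in DMSO and read at 570 nm. EC50 from a normalized variable-slope sigmoidal fit; mean ± SEM.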

Arginase [5] = target: T1, Arginase; assay: (§1) Competitive inhibition of recombinant Leishmania amazonensis arginase expressed in Escherichia coli assessed as reduction in urea production by measuring dissociation constant for enzyme-inhibitor complex using L-arginine as substrate by Berthelot colorimetric method based Dixon/Cornish-Bowden plot analysis relative to control
Method in brief: (§2)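 Urea read by the Berthelot method. Ki and Kis taken from Dixon and Cornish-Bowden plots; Cornish-Bowden slopes compared statistically. Points are means of three independent experiments run in duplicate; constants given as mean ± SEM.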

[6] = target: Arginase (Leishmania amazonensis) (UniProt O96394); assay: as §1, with “Mixed type” for “Competitive”, “enzyme-substrate-inhibitor” for “enzyme-inhibitor”; method in brief: as §2
[7] = target: Arginase (Leishmania amazonensis) (UniProt O96394); assay: Ratio of Ki to Kis for inhibition of recombinant Leishmania amazonensis arginase expressed in Escherichia coli assessed as reduction in urea production using L-arginine as substrate by Berthelot colorimetric method based Dixon/Cornish-Bowden plot analysis relative to control

Q: CC(=O)Nc1ccccc1C(F)(F)C(=O)NNc1ccccc1 was tested. Which inhibition [1] did it give?
A: > 70%

Q: And the “growth inhibition (GI)” value (Leishmania amazonensis [2])?
A: Active

Q: What about the IC50 (Arginase [3]; read-out: IC50) of the same compound?
A: 12 µM

Q: And the EC50 (Leishmania amazonensis [4])?
A: 12.7 µM

Q: And the Ki (Arginase [5])?
A: 5.1 µM

Q: For CC(=O)Nc1ccccc1C(F)(F)C(=O)Nc1ccccc1, which inhibition [1] is on record?
A: inactive

Q: And the IC50 (Arginase [3])?
A: Not Active

Q: Which results are given for CC(=O)Nc1ccc(C)cc1C(F)(F)C(=O)NNc1ccccn1?
A: IC50 (Arginase [3]; read-out: IC50): > 100 µM; EC50 (Leishmania amazonensis [4]): > 100 µM

Q: Which inhibition [1] does the source give for CC(=O)Nc1ccccc1C(F)(F)C(=O)NNc1ccc(C(F)(F)F)cc1 here?
A: > 70%

Q: What about the IC50 (Arginase [3]; read-out: IC50) of the same compound?
A: 38 µM

Q: And the EC50 (Leishmania amazonensis [4])?
A: > 100 µM

Q: And the Kis [6]?
A: 11 µM

Q: What about the Ki (Arginase [5]) of the same compound?
A: 26 µM

Q: For CC(=O)Nc1ccccc1C(F)(F)C(=O)NNc1ccccn1, which inhibition [1] is on record?
A: 8%

Q: What about the IC50 (Arginase [3]; read-out: IC50) of the same compound?
A: > 100 µM

Q: What about the EC50 (Leishmania amazonensis [4]) of the same compound?
A: > 100 µM

Q: CC(=O)Nc1ccccc1C(F)(F)C(=O)Nc1ccc(Cl)cc1 was tested. Which inhibition [1] did it give?
A: inactive

Q: What about the IC50 (Arginase [3]) of the same compound?
A: Not Active

Q: Which results are given for CC(=O)Nc1ccc(C)cc1C(F)(F)C(=O)NNc1ccccc1?
A: inhibition [1]: > 70%; IC50 (Arginase [3]; read-out: IC50): 12 µM; EC50 (Leishmania amazonensis [4]): > 100 µM; Kis [6]: 26 µM; Ki (Arginase [5]): 1.3 µM

Q: For CC(=O)Nc1ccccc1C(F)(F)C(=O)NCc1ccccc1, which inhibition [1] is on record?
A: > 70%

Q: What about the IC50 (Arginase [3]; read-out: IC50) of the same compound?
A: 37 µM

Q: What about the EC50 (Leishmania amazonensis [4]) of the same compound?
A: > 100 µM

Q: What about the Kis [6] of the same compound?
A: 6.5 µM

Q: What about the Ratio [7] of the same compound?
A: 5

Q: What about the Ki (Arginase [5]) of the same compound?
A: 32 µM

Q: Which IC50 (Arginase [3]) does the source give for C[C@@H]1[C@H](O)[C@@H](C)/C=C/C=C/C=C/C=C/C=C/C=C/C=C/[C@H](O[C@@H]2O[C@H](C)[C@@H](O)[C@H](N)[C@@H]2O)C[C@@H]2O[C@](O)(C[C@@H](O)C[C@@H](O)[C@H](O)CC[C@@H](O)C[C@@H](O)CC(=O)O[C@H]1C)C[C@H](O)[C@H]2C(=O)O [AMPHOTERICIN B] here?
A: Not Active

Q: And the EC50 (Leishmania amazonensis [4])?
A: 0.33 µM

Q: How did the inhibition [1] turn out when CC(=O)Nc1ccc(C)cc1C(F)(F)C(=O)NC(C)C was run?
A: inactive

Q: And the IC50 (Arginase [3])?
A: Not Active
